Test results taken from ChEMBL document CHEMBL1938298, “Synthesis and characterization of [¹²⁵I]2-iodo N-[(S)-{(S)-1-methylpiperidin-2-yl}(phenyl)methyl]3-trifluoromethyl-benzamide as novel imaging probe for glycine transporter 1” (Bioorg Med Chem, 2011).
The source made the active and inactive calls. The rule behind the calls is not given here.

What was measured:
Nucleic Acid [1] = test: Ratio of drug level in brain to blood in ddY mouse at 11.1 kBq, iv after 30 min by gamma counting; assay type: ADME, organism-based; conditions: 0.5 h
Pancreas = test: Drug uptake in ddY mouse pancreas at 11.1 kBq, iv after 15 min by gamma counting; assay type: ADME, organism-based; conditions: in vivo
In short: (§1)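 Male ddY mice (6 weeks, 30–35 g) were given about 11.1 kBq of [125I]tracer in 0.1 mL i.v. via the tail vein. At each time point the animals were killed and organs dissected, weighed and gamma-counted. Uptake is expressed as % injected dose per gram of tissue, mean ± SD, n = 5–6.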

Heart = test: Drug uptake in ddY mouse heart at 11.1 kBq, iv after 30 min by gamma counting; assay type: ADME, organism-based; conditions: in vivo, 0.5 h
In short: (§2)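 Male ddY mice (6 weeks, 30–35 g) received about 11.1 kBq [125I]tracer in 0.1 mL i.v. via tail vein. Killed at set times, organs dissected and weighed, radioactivity gamma counted. Reported as % injected dose/g tissue, mean ± SD, n = 5–6.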

Blood = test: Drug uptake in ddY mouse blood at 11.1 kBq, iv after 5 min by gamma counting; assay type: ADME, organism-based; conditions: in vivo; in short: as §2
Nucleic Acid [2] = test: Ratio of drug level in brain to blood in ddY mouse at 11.1 kBq, iv after 0.5 min by gamma counting; assay type: ADME, organism-based
Mus musculus [3] = test: In vivo binding affinity to GlyT1 in ddY mouse brain midbrain at 33.3 kBq, iv after 30 mins in presence of N-Me-SSR504734 2 mg/kg, iv administered 15 mins prior to compound administration relative to control; assay type: functional
Brain = test: Drug uptake in ddY mouse brain at 11.1 kBq, iv after 0.5 min by gamma counting; assay type: ADME, organism-based; conditions: in vivo; in short: as §2
Stomach = test: Drug uptake in ddY mouse stomach at 11.1 kBq, iv after 5 min by gamma counting; assay type: ADME, organism-based; conditions: in vivo; in short: as §1
[4] = target: T1, Sodium- and chloride-dependent glycine transporter 1 (Rattus norvegicus) (UniProt P28572); test: Binding affinity to GlyT1 in rat brain corpus callosum at 0.03 to 0.04 nM preincubated for 20 mins in binding buffer before compound addition measured after 30 mins by autoradiography in presence of 1 mM GlyT1 substrate glycine relative to control; assay type: tissue-based; conditions: tested as the 125I-labelled form
T1 sequence (whole entry): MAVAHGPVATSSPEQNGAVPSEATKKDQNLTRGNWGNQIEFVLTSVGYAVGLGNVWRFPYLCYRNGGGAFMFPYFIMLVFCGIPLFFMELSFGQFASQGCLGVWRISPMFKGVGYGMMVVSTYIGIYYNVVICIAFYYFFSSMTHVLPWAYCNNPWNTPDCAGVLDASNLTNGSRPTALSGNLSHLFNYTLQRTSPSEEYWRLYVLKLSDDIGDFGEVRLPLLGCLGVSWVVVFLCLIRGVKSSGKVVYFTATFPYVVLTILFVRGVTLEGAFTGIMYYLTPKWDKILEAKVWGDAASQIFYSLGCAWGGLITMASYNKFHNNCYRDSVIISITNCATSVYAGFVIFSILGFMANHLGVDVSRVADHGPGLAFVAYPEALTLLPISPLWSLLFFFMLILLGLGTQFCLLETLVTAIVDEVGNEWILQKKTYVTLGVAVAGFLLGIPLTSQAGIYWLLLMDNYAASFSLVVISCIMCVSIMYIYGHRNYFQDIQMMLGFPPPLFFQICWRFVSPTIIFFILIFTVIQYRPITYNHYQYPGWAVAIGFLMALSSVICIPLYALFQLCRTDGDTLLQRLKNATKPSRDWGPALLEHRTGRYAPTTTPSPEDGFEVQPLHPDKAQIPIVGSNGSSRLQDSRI
In short: (§3)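 Rat brain sagittal sections (20 µm) preincubated 20 min at 25 °C in Tris-HCl buffer pH 7.5 (NaCl, KCl, MgCl2, CaCl2), then 30 min at 25 °C with [125I] tracer (100 kBq, 0.03–0.04 nM) plus competitor (10 µM; glycine 1 or 10 mM). Cold washes, imaging plate 3 days, ROI PSL minus background per mm². % control from ≥triplicate slices, three rats.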

Mus musculus [5] = test: In vivo binding affinity to GlyT1 in ddY mouse brain thalamus at 33.3 kBq, iv after 30 mins in presence of SSR504734 2 mg/kg, iv administered 15 mins prior to compound administration relative to control; assay type: functional, organism-based; parameters: dose 2 mg/kg; conditions: tested as the 125I-labelled form
[6] = target: T1, Sodium- and chloride-dependent glycine transporter 1 (Rattus norvegicus); test: Binding affinity to GlyT1 in rat cortical brain homogenate assessed per mg of protein after 60 mins by gamma counting; assay type: tissue-based; conditions: tested as the 125I-labelled form
In short: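 Saturation binding on washed rat cortical membranes (25 µg protein) with [125I]tracer 0.1–20 nM in TB1 buffer (120 mM NaCl, 2 mM KCl, 1 mM CaCl2, 1 mM MgCl2, 10 mM HEPES, pH 7.5), 60 min at room temperature. Nonspecific binding defined with 10 µM unlabeled ligand. GF/B filtration with ice-cold buffer washes, gamma counting; Kd and Bmax from saturation analysis.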

[7] = target: T1, Sodium- and chloride-dependent glycine transporter 1 (Rattus norvegicus); test: Binding affinity to GlyT1 in rat brain cerebellum at 0.03 to 0.04 nM preincubated for 20 mins in binding buffer before compound addition measured after 30 mins by autoradiography in presence of 1 mM GlyT1 substrate glycine relative to control; assay type: tissue-based; conditions: tested as the 125I-labelled form; in short: as §3
Mus musculus [8] = test: In vivo binding affinity to GlyT1 in ddY mouse brain hippocampus at 33.3 kBq, iv after 60 mins in presence of SSR504734 2 mg/kg, iv administered 15 mins prior to compound administration relative to control; assay type: functional, organism-based; parameters: dose 2 mg/kg; conditions: tested as the 125I-labelled form
In short: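 Male ddY mice (6 W, 30–35 g) were given [125I]5 (ca. 33.3 kBq, 0.1 mL) iv via tail vein. Blocker (2 mg/kg in 30% DMSO/saline) was given iv 15 min before the tracer. Mice were killed 30 or 60 min after injection and the brain regions were dissected and weighed. Gamma counting gave % dose/g, compared with control; n = 5–6.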

[9] = target: T1, Sodium- and chloride-dependent glycine transporter 1 (Rattus norvegicus); test: Binding affinity to GlyT1 in rat brain cerebellar gray matter at 0.03 to 0.04 nM preincubated for 20 mins in binding buffer before compound addition measured after 30 mins by autoradiography relative to control; assay type: tissue-based; conditions: tested as the 125I-labelled form
[10] = target: T1, Sodium- and chloride-dependent glycine transporter 1 (Rattus norvegicus); test: Binding affinity to GlyT1 in rat brain corpus callosum at 0.03 to 0.04 nM preincubated for 20 mins in binding buffer before compound addition measured after 30 mins by autoradiography in presence of GlyT1 inhibitor N-Me-SSR504734 relative to control; assay type: tissue-based; conditions: tested as the 125I-labelled form; in short: as §3
Mus musculus [11] = test: In vivo binding affinity to GlyT1 in ddY mouse brain hippocampus at 200 kBq, iv after 60 mins by autoradiography relative to control; assay type: functional, organism-based; conditions: tested as the 125I-labelled form
In short: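 Ex vivo autoradiography in mice given 200 kBq [125I]tracer i.v. and killed at 60 min. Brains were removed, frozen on dry ice and cut into 20 µm sagittal cryosections, which were exposed to an imaging plate for 7 days. Regional signal was quantified as PSL/mm² (n = 5) and compared to control by Kruskal–Wallis with Dunn's post-test.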

[12] = target: T1, Sodium- and chloride-dependent glycine transporter 1 (Rattus norvegicus); test: Binding affinity to GlyT1 in rat brain cerebral cortex at 0.03 to 0.04 nM preincubated for 20 mins in binding buffer before compound addition measured after 30 mins by autoradiography in presence of 10 mM GlyT1 substrate glycine relative to control; assay type: tissue-based; conditions: tested as the 125I-labelled form; in short: as §3

Ratio (Nucleic Acid [1]) | Drug uptake (Pancreas) [% ID/g] | Drug uptake (Heart) [% ID/g] | Drug uptake (Blood) [% ID/g] | Ratio (Nucleic Acid [2]) | Drug uptake (Brain) [% ID/g] | Drug uptake (Stomach) [% ID/g] | Activity [4] [%] | Bmax [6] [pmol] | Activity [7] [%] | Activity [9] | Activity [10] [%] | Activity [12] [%] | SMILES | Activity (Mus musculus [3]) [%] | Activity (Mus musculus [5]) | Activity (Mus musculus [8]) | Activity (Mus musculus [11])
2.46 | 7.93 | 3.95 | 0.87 | 0.38 | 0.51 | 3.3 | – | – | – | – | – | – | CN1CCCC[C@H]1[C@@H](NC(=O)c1cccc(C(F)(F)F)c1[125I])c1ccccc1 | 55 | – | – | –
– | – | – | – | – | – | – | 94.1 | 3.4 | 97.4 | inactive | 20.2 | 43.7 | CN1CCCC[C@H]1[C@@H](NC(=O)c1cccc(C(F)(F)F)c1I)c1ccccc1 | – | inactive | inactive | inactive
